NS3 helicase inh: inhibitors of HCV NS3 helicase, primary screen, biochemical, Cy5 molecular beacon fluorescence; Hepatitis C virus NS3 helicase; inhibition, % at 10.9 µM; AID 1800, 2009; NS3 helicase DNA unwinding; 290,000 tested, 0.56% active;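 active = inhibition above the mean of all tested compounds plus 3 SD, set per campaign, cut at about 35% in these data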;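 also: 0% = DMSO wells and 100% = thioflavine S control wells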
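System: NS3 helicase fragment of HCV / Schedule: 1 h at 25 °C / Control set: DMSO alone as 0% and 110 µM thioflavine S as 100% / Reagent: Cy5/quencher beacon DNA duplex and ATP to start / Technique: Cy5 fluorescence / Replication: singlicate / Evaluation: % inhibition of end-to-start signal ratio versus controls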
DNMT1 inh: human DNMT1 methyltransferase inhibitors, primary screen, biochemical, molecular beacon, fluorescence, HinP1I cleavage, uHTS; 360,000 tested, 0.83% active; AID 588458, 2011; DNA (cytosine-5)-methyltransferase 1 (Homo sapiens), P26358; inhibition (reported as % activation of signal), % at 10 µM
Target sequence (P26358 504-1616 limits assumed): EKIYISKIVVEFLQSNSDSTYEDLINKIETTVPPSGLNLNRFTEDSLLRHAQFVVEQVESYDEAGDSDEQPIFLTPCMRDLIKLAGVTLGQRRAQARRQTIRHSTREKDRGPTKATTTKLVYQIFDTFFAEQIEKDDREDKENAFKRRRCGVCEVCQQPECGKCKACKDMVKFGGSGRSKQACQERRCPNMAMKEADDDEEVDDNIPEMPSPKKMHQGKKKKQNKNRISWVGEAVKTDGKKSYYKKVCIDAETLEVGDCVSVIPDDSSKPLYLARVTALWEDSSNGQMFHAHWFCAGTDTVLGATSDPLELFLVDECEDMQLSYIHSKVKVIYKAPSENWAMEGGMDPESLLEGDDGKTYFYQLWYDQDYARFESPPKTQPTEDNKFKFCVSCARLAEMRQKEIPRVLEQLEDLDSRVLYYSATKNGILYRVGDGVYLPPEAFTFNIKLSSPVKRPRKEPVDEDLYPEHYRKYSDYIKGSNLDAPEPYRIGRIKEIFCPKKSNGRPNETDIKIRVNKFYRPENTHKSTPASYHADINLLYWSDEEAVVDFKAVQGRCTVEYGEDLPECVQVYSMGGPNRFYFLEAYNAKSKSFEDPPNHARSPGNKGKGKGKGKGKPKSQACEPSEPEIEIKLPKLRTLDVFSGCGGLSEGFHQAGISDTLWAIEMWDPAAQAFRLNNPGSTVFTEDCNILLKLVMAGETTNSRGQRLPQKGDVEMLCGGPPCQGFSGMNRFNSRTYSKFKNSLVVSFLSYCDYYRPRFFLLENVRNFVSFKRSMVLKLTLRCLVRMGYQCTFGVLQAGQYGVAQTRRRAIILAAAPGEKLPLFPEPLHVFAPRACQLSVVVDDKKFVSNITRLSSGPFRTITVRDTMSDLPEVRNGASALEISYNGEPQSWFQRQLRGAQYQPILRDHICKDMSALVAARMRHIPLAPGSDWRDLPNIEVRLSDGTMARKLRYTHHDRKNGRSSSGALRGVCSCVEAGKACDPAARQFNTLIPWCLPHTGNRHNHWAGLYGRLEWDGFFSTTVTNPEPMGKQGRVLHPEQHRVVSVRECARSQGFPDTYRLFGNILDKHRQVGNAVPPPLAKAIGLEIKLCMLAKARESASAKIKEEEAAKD
NSD2 inh: NSD2 histone methyltransferase inhibitors, primary screen, biochemical, AlphaScreen, single concentration, set 2. inhibition, % at 12.5 µM. NSD2 peptide methylation, 120 min. AID 743445, 2014. Histone-lysine N-methyltransferase NSD2 (Homo sapiens), O96028. 310,000 tested, 0.54% active
CASP6 VEID inh: human caspase-6 inhibitors, primary screen, biochemical, VEID-R110 fluorescence, single point, set 2; P55212; purified caspase-6, Z-VEID-R110 cleavage fluorescence; inhibition, % at 12.5 µM; 350,000 tested, 0.53% active;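 active = mean inhibition across replicates at least about 35%, with every replicate also reaching that limit, limit read from the data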;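 also: 0% = median of neutral control wells and 100% = no fluorescence left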
* hit, by the source's call; nt = no result given. An excerpt weighted towards active compounds, which were near 1.5% of everything screened. Rule as the data show it, unless noted: active = inhibition above about 50%; inactive = the rest.

SMILES | NS3 helicase inh | DNMT1 inh | NSD2 inh | CASP6 VEID inh
O=C(O)c1ccc(S(=O)(=O)/N=C2\C=C(Nc3ccccc3F)C(=O)c3ccccc32)cc1 | 13 | 74* | 120* | 99*
O/N=C1\CCC\C1=C/c1ccco1 | 4 | 24 | 4 | nt
COc1cc(-c2nnc(COC(=O)c3ccc(C)o3)o2)cc(OC)c1OC | nt | 36 | 0 | 35*
C[C@@H]1CN([C@@H](C)CO)C(=O)Cc2cc(NC(=O)Cc3ccccc3)ccc2O[C@H]1CN(C)C(=O)Nc1ccc(F)cc1 | nt | nt | nt | 2
CN(CCO)c1ccc(C=NNc2ccc([N+](=O)[O-])cc2S(=O)(=O)Nc2ccccc2C(=O)O)cc1 | nt | -32 | nt | 37*
CC(/C=N/Nc1nc2ccccc2[nH]1)=C\c1ccccc1 | -41 | -4 | 0 | 36*
O=C(O)C1C2C=CC(C2)C1C(=O)Nc1ccccc1Br (stereo not drawn) | 1 | 23 | 1 | 48*
O=C(Nc1nccs1)c1cccc(N2C(=O)c3cccc4c([N+](=O)[O-])ccc(c34)C2=O)c1 | -2 | 78* | -5 | nt
c1ccc2c(NCCc3c[nH]c4ccccc34)c3ccccc3nc2c1 | -56 | 72* | 36 | -3
CN(C)CCCNC(=O)C[C@H]1CC[C@@H](NC(=O)Cc2cccnc2)[C@H](CO)O1 | nt | nt | nt | -1
COc1cccc(/C(O)=C2/C(=O)C(=O)N(Cc3cccnc3)C2c2ccco2)c1 (stereo not drawn) | 8 | 17 | 2 | nt
COc1ccc(CCC(=O)Nc2c(-c3ccc(N(C)C)cc3)[nH][nH]c2=O)cc1 | nt | 58* | nt | 9
COc1ccc2c3c(n(C)c2c1)[C@@H](CO)N(C(=O)c1ccccc1)CC31CCN(C(C)=O)CC1 | nt | nt | nt | 2
Cc1noc(C)c1NC(=O)N(C)C[C@H]1OCCCC[C@@H](C)Oc2ccc(NC(=O)c3ccncc3)cc2C(=O)N([C@H](C)CO)C[C@@H]1C | nt | nt | nt | -1
O=C(CSc1nnc(SCc2ccccc2)s1)N/N=C/C=C/c1ccccc1[N+](=O)[O-] | 17 | -2 | 20 | nt
Oc1c(Br)cc(/C=N/n2c(-c3ccccc3)n[nH]c2=S)cc1Br | 25 | 2 | 5 | 0
O=C(O)c1ccc(Cl)c(S(=O)(=O)N(Cc2ccccc2)c2ccccc2)c1 | -19 | 0 | 1 | 8
C[C@H](CO)N1C[C@H](C)[C@@H](CN(C)C(=O)Nc2cccc3ccccc23)OCCCC[C@H](C)Oc2ccc(NS(=O)(=O)c3ccc(F)cc3)cc2C1=O | nt | nt | nt | 0
O=[N+]([O-])c1cc(CN2CCN(c3cccc(C(F)(F)F)c3)CC2)c2cccnc2c1O | 17 | nt | 20 | 69*
COc1cc(OC)c(CNS(=O)(=O)c2ccc(Br)cc2)c(OC)c1 | nt | nt | nt | 0
Cc1cccc(OCC(=O)NNC(=O)c2ccc3nc[nH]c3c2)c1 | nt | 7 | 2 | 41*
Nc1cc(N)cc(C(=O)c2ccccc2)c1 | nt | -22 | 45 | 36*
O=C(N/N=C/c1ccc(O)c(O)c1)N/N=C/c1ccc(O)c(O)c1 | 25 | 19 | nt | 75*
COC(=O)c1ccc(COc2cc([N+](=O)[O-])cc3cccnc23)o1 | 12 | -3 | 18 | 38*
C/C=C/c1ccc2c(c1)O[C@@H](CN(C)C(=O)Nc1ccc(F)cc1)[C@H](C)CN([C@H](C)CO)S2(=O)=O | nt | nt | nt | -3
SMILES | NS3 helicase inh | DNMT1 inh | NSD2 inh | CASP6 VEID inh
CC(C)Nc1ncnc2c1cnn2-c1ccc(Cl)cc1 | -8 | 86* | nt | 0
COC(=O)c1ccccc1NC(=O)c1cc(-c2ccco2)on1 | 10 | 8 | 2 | 66*
COC1=C(Nc2ccccc2)C(=O)c2ccccc2C1=O | 8 | -11 | 75* | nt
Cc1ccc(NC(=O)c2cc(-c3ccc4c(c3)OCO4)on2)cc1C | 5 | 10 | -2 | -1
O=C(/C=C/c1ccc(Br)o1)OCc1nc2ccsc2c(=O)[nH]1 | nt | 104* | nt | 38*
Cc1nc(SCC(=O)c2cc3ccccc3oc2=O)c(C#N)c(-c2ccccc2)c1C(=O)Nc1ccccc1 | 28 | 46 | 0 | -1
Brc1ccc(C2Nc3cccc4cccc(c34)N2)s1 | 13 | 55* | 5 | 18
CCC(=O)Nc1ccc2c(c1)OC[C@H](C)N(Cc1ccccc1OC)C[C@H](C)[C@H](OC)CN(C)C2=O | nt | nt | nt | -1
CCOC(=O)c1c2c(n(C)c1C)C(=O)C(=O)c1ccc(Br)cc1-2 | -1 | 88* | nt | nt
C[C@]12C=CC(=O)C=C1CC[C@@H]1C2=CC[C@]2(C)[C@@H](C(=O)CN3CCN(c4cc(N5CCCC5)nc(N5CCCC5)n4)CC3)CC[C@@H]12 | nt | 61* | nt | -18
Nc1nc(-c2ccc(-n3nncc3-c3ccco3)cc2)cs1 | -6 | nt | 3 | nt
Nc1ccc(Sc2ccccc2Cl)nc1 | nt | -9 | nt | 43*
Cc1ccc(-c2cc3c(N=O)c4ccccc4c-3n[nH]2)cc1 | 8 | 75* | -2 | 0
N#Cc1c(NC(=O)c2ccc([N+](=O)[O-])o2)sc2c1CCC2 | 6 | 19 | nt | 59*
O=C(Nc1ccc2c(c1)OCO2)N[C@H]1CC[C@@H](CC(=O)N2CCN(c3ccccc3)CC2)O[C@H]1CO | nt | nt | nt | 0
COc1cc2[nH]c(=O)n3nc(-c4ccccc4)nc3c2cc1OC | 5 | -1 | nt | nt
CN(C(=O)Nc1ccccc1)C1CCS(=O)(=O)C1 (stereo not drawn) | 1 | 1 | -1 | nt
CC1(C)CC(=O)C2=C(C1)NC(=O)CC2 | nt | 18 | 0 | 38*
N=C1S/C(=C\c2ccco2)C(=O)N1c1nccs1 | 24 | 7 | 8 | 37*
O=C(O)c1cc(C(=O)O)cc(N2C(=O)c3ccccc3C2=O)c1 | nt | nt | 1 | 21
C[C@H]1CN([C@@H](C)CO)S(=O)(=O)c2ccc(/C=C/c3ccccc3)cc2O[C@@H]1CN(C)Cc1ccccc1 | nt | nt | nt | 2
Cc1c(NC(=O)CN2C(=O)c3cccc4cccc2c34)c(=O)n(-c2ccccc2)n1C | -4 | -7 | 1 | nt
O=C1/C(=C\c2cc([N+](=O)[O-])ccc2O)SC(=S)N1Cc1ccc(Cl)cc1 | -16 | 57* | 2 | 20
COc1ccc(CCNC(=O)c2c(C)noc2C)cc1 | -2 | -2 | 1 | 50*
NC(=O)c1c(NC(=O)c2ccc([N+](=O)[O-])o2)sc2c1CCCC2 | 8 | 6 | -2 | 0
O=C(c1ccccc1F)N1CC[C@@H]2[C@@H](CO)Nc3ccc(C#Cc4ccccc4)cc3[C@@H]21 | nt | nt | nt | 0
O=C(COC(=O)c1ccc([N+](=O)[O-])o1)Nc1ccc2c(c1)OC(F)(F)O2 | nt | 3 | 5 | 56*
Cc1noc(C)c1NC(=O)N(C)C[C@H]1Oc2ccc(NS(=O)(=O)c3ccc(F)cc3)cc2CC(=O)N([C@H](C)CO)C[C@H]1C | nt | nt | nt | -1
O=C(Nc1ccc(S(=O)(=O)Nc2nccs2)cc1)c1cccc(N2C(=O)c3ccccc3C2=O)c1 | 6 | 3 | 0 | 0

Screening data: PubChem, several laboratories
